Four compounds from ChEMBL document CHEMBL4725348, “Rational Design and Evaluation of 6-(Pyrimidin-2-ylamino)-3,4-dihydroquinoxalin-2(1H)-ones as Polypharmacological Inhibitors of BET and Kinases” (J Med Chem, 2020) can be followed below.

Some results are limits rather than exact numbers.

Data set [1] concerns the target T1, Cyclin-dependent kinase 9 (Homo sapiens, UniProt P50750). As to the kind of experiment: Inhibition of CDK9 in human HCT-116 cells assessed as reduction in phosphorylation of […] protein expression at 50 to 500 nM after 24 hrs by Western blot analysis. To be noted: dose nM 50-500, time 24.0 hrs. The data set is classed as cell-based. In short, it runs like this: (§1)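 HCT-116 cells plated 24 h, then treated 24 h at 0, 50, 100, 250 or 500 nM. Lysates immunoblotted for p-AR and p-RNA Pol II CTD with GAPDH as loading control; bands quantified and normalized.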
On the technique in general: Immunoblotting shows a protein as a band on a membrane.

For data set [2], the target named is T1, Cyclin-dependent kinase 9. In words: Inhibition of CDK9 in human HCT-116 cells assessed as reduction in phosphorylation of AR protein expression at 50 to 500 nM after 24 hrs by Western blot analysis. Conditions: dose nM 50-500, time 24.0 hrs. The data set is classed as cell-based. The method, boiled down: as §1
The target of data set [3] is Bromodomain-containing protein 2 (Homo sapiens) (UniProt P25440). As to the kind of experiment: Inhibition of His6-tagged BRD2 bromodomain 1 (unknown origin) expressed in Escherichia coli Bl21(DE3) cells at 1 uM incubated for 4 hrs by FP assay relative to control. In short, it runs like this:
(§2)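 Fluorescence polarization. Purified bromodomain (His6 tag removed with TEV, size-exclusion purified) equilibrated with fluorescent ligand. Compound or DMSO (2‰ final) then added and left 4 h at room temperature in the dark. Anisotropy read at ex 485/em 530 nm. IC50 values are means of at least two independent experiments; single-point inhibition tested at the listed concentration.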

The target of data set [4] is T2, Bromodomain-containing protein 4 (Homo sapiens, UniProt O60885). In words: Inhibition of His6-tagged BRD4 bromodomain 1 (unknown origin) expressed in Escherichia coli Bl21(DE3) cells incubated for 4 hrs by FP assay. In short, it runs like this:
as §2

The target of data set [5] is T1, Cyclin-dependent kinase 9. In words: Inhibition of human CDK9 by mobility shift assay relative to control. In short, it runs like this:
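Recombinant CDK9 incubated with compound and CTD3 peptide substrate. Activity read by Caliper mobility-shift; Dinaciclib served as positive control. IC50 values are means of at least two independent experiments.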

Data set [6] addresses T2, Bromodomain-containing protein 4. In words: Inhibition of His6-tagged BRD4 bromodomain 2 (unknown origin) expressed in Escherichia coli Bl21(DE3) cells at 1 uM incubated for 4 hrs by FP assay relative to control. The method, boiled down: as §2
Data set [7] can be described thus: AUC (0 to t) in ICR mouse at 3 mg/kg, ip and measured up to 24 hrs by TQ-S triple quadrupole mass spectrometric method. The data set is classed as ADME, organism-based. The arrangement: route intraperitoneal, dose 3 mg/kg, time <=24. To be noted: in vivo. The method, boiled down:
(§3)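 Male ICR mice (20 - 22 g, n = 3) dosed intraperitoneally, compound at 1 mg/mL in 1%DMSO/0.5%HPMC (5/95, v/v). EDTA plasma collected 0.25–24 h. 10 µL plasma treated with methanol:acetonitrile (1:1) containing internal standard, then centrifuged. LC-MS/MS on C18 UPLC. Parameters derived from composite mean plasma concentration-time data; Cmax is the maximum observed concentration and Tmax the time it is reached.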

Data set [8] in a line: Elimination rate constant in ICR mouse at 3 mg/kg, ip and measured up to 24 hrs by TQ-S triple quadrupole mass spectrometric method. The data set is classed as ADME, organism-based. To be noted: in vivo. The method, boiled down:
as §3

Data set [9] can be described thus: Half life in ICR mouse at 3 mg/kg, ip and measured up to 24 hrs by TQ-S triple quadrupole mass spectrometric method. The data set is classed as ADME, organism-based. Conditions: in vivo. In short, it runs like this: as §3
Data set [10] addresses Bromodomain-containing protein 2 (Homo sapiens) (UniProt P25440). As to the kind of experiment: Inhibition of His6-tagged BRD2 bromodomain 2 (unknown origin) expressed in Escherichia coli Bl21(DE3) cells at 1 uM incubated for 4 hrs by FP assay relative to control. The method, boiled down:
as §2

Data set [11] can be described thus: AUC (0 to infinity) in ICR mouse at 3 mg/kg, ip and measured up to 24 hrs by TQ-S triple quadrupole mass spectrometric method. Conditions: in vivo. Format: ADME, organism-based. Also on record: route intraperitoneal, dose 3 mg/kg, time <=24. The method, boiled down: as §3
Data set [12] has as its target T3, Cyclin-dependent kinase 2 (Homo sapiens, UniProt P24941). In words: Inhibition of human CDK2 at 1 uM by kinome scan method relative to control. In short, it runs like this:
(§4)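 Eurofins DiscoveRx diversity kinase panel run at 1 µM. Inhibition values are means of at least two independent experiments.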

Data set [13] can be described thus: Tmax in ICR mouse at 3 mg/kg, ip and measured up to 24 hrs by TQ-S triple quadrupole mass spectrometric method. Format: ADME, organism-based. Conditions: in vivo. The method, boiled down: as §3
The target of data set [14] is Cyclin-dependent kinase 1 (Homo sapiens) (UniProt P06493). As to the kind of experiment: Inhibition of human CDK1 at 1 uM by kinome scan method relative to control. The method, boiled down: as §4
Sequence of Cyclin-dependent kinase 1 (Homo sapiens) (P06493 whole entry, looked up): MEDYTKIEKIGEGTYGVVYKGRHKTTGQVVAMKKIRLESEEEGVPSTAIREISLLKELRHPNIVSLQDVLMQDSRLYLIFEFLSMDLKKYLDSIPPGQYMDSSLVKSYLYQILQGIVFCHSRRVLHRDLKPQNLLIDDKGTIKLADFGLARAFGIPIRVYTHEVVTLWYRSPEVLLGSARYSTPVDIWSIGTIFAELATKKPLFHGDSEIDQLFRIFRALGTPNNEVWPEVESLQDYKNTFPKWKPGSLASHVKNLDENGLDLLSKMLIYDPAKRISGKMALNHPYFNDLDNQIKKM
Data set [15] can be described thus: Cmax in ICR mouse at 3 mg/kg, ip and measured up to 24 hrs by TQ-S triple quadrupole mass spectrometric method. Also on record: route intraperitoneal, dose 3 mg/kg, time <=24. Conditions: in vivo. Format: ADME, organism-based. The method, boiled down: as §3
The species named for the next data set is Homo sapiens. In words: Selectivity ratio of IC50 for inhibition of human CDK2 to IC50 for inhibition of human CDK9.
The target in data set [16] is T3, Cyclin-dependent kinase 2. In words: Inhibition of human CDK2 by kinome scan method.
For data set [17], the target named is ALK tyrosine kinase receptor (Homo sapiens, UniProt Q9UM73). In words: Inhibition of ALK (unknown origin).
Sequence of ALK tyrosine kinase receptor (Q9UM73 whole entry): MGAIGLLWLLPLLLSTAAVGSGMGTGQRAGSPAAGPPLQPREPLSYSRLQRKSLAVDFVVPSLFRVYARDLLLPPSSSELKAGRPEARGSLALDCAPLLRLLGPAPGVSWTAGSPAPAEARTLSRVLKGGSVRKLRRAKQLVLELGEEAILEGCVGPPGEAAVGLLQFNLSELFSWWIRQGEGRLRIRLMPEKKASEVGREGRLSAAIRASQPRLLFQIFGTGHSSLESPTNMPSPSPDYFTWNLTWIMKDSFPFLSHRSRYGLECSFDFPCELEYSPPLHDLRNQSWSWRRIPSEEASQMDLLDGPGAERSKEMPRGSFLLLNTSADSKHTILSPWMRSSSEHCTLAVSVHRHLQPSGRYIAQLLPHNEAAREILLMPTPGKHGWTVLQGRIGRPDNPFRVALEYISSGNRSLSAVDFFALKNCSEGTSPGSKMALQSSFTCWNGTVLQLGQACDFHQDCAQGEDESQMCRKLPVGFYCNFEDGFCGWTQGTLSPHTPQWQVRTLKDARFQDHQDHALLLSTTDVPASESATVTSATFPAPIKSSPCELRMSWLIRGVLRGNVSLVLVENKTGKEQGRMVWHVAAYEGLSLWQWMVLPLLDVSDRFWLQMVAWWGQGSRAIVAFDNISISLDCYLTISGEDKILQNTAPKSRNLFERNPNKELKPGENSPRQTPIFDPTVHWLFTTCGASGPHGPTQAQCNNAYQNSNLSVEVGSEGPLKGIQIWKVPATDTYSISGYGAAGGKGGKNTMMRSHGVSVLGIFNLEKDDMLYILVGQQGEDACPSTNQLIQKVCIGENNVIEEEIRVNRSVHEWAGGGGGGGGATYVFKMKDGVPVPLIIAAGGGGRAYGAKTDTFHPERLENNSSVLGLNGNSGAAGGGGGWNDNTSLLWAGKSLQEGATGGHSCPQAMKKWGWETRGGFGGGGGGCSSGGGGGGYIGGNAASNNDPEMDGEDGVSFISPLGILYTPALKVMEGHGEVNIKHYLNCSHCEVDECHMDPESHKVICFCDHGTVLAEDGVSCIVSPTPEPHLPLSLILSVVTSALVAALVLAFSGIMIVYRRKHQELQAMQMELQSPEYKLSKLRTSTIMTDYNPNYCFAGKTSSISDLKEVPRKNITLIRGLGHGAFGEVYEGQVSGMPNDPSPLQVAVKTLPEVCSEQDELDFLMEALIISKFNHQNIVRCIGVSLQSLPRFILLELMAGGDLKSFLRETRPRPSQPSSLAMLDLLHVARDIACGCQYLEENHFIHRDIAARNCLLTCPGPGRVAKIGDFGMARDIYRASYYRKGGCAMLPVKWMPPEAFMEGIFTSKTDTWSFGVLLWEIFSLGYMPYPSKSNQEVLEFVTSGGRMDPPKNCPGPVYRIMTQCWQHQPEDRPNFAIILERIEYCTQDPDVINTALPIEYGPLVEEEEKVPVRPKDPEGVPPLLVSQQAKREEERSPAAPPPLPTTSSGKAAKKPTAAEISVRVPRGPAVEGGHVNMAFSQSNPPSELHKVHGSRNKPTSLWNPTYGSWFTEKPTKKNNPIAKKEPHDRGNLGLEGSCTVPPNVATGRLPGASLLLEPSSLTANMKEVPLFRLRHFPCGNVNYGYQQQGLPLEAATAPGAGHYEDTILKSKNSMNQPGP
Data set [18] addresses T2, Bromodomain-containing protein 4. In words: Inhibition of His6-tagged BRD4 bromodomain 1 (unknown origin) expressed in Escherichia coli Bl21(DE3) cells at 10 uM incubated for 4 hrs by FP assay relative to control. The method, boiled down: as §2

T1 sequence (P50750 whole entry): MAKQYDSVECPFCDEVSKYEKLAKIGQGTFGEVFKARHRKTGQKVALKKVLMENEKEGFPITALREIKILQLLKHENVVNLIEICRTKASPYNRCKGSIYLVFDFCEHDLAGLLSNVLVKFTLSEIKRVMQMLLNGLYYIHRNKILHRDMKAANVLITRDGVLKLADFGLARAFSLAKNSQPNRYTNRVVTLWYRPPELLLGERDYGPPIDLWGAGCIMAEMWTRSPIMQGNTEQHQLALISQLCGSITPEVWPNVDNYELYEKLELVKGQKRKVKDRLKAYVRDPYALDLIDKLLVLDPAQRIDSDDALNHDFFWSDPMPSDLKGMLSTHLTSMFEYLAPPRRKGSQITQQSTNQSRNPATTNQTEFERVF
Sequence of Bromodomain-containing protein 2 (Homo sapiens) (P25440 whole entry, looked up): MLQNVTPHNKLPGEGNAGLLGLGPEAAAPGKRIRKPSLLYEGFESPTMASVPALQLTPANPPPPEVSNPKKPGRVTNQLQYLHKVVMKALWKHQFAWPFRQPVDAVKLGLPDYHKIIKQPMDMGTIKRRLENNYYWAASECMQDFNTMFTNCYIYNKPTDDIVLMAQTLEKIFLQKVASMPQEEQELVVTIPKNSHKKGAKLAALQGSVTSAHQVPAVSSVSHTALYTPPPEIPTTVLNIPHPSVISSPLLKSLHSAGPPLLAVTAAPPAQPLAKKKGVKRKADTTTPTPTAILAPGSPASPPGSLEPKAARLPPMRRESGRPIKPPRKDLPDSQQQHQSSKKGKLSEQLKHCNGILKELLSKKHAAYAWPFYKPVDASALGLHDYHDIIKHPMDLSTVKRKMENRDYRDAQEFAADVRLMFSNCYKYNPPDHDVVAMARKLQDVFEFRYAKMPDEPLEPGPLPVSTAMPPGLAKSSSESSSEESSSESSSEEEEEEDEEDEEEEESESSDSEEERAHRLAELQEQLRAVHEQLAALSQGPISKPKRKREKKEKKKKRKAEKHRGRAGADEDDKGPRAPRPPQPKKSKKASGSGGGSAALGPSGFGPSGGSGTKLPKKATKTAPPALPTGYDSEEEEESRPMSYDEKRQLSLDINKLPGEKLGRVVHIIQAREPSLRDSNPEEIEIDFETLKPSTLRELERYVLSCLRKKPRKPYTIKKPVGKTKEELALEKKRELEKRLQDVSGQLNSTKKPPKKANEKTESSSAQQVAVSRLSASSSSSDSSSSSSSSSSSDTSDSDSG

Take `COc1cc(F)ccc1-c1ncnc(Nc2cccc(C[S@](C)(=N)=O)c2)n1`: the inhibition entry in data set [1] and in [2] was “Dose-dependent effect” each time.

Take `CC(C)N1c2cc(Nc3nccc(-c4cncc5ccccc45)n3)ccc2N(C)C(=O)[C@H]1C`: the inhibition was less than 12% in data set [3]; less than 12% in data set [6]; “Dose-dependent effect” in [1]; “Dose-dependent effect” in data set [2]; less than 12% in data set [10]; 90% in data set [12]. The inhibition in data set [14] was determined as 90%. For the same compound, the IC50 in data set [4] came to 12.7 nM; in data set [5], 22.4 nM; in data set [16], 169 nM. In addition, in [7], the exposure AUC(0-t) at 24 h is 757 ng·h/mL. This compound also had a k el at 24 h in [8] of 0.000403 s⁻¹. This compound also had a half-life in [9] of 28.8 min. The same compound showed an AUC(0-inf) in data set [11] of 759 ng·h/mL. In addition, the Tmax in [13] amounted to 11.6 min. This compound also gave a Cmax in [15] of 1370 ng/mL. Moreover, the Ratio IC50 in the data set listed under Homo sapiens came to 8.

Consider `CCOc1cc(C2CCN(C)CC2)ccc1Nc1ncc2c(n1)N(Cc1cc(C)cs1)[C@H](CC)C(=O)N2C`, for which the midpoint of inhibition in data set [17], the IC50, lay at 17 nM.

For the compound `CC(C)N1c2cc(Nc3nccc(-c4cccc(NC5CCCC5)c4)n3)ccc2N(C)C(=O)[C@H]1C`, the IC50 in [5] was 122 nM. The compound further showed an inhibition in data set [18] of 11%.

Usually inhibition stands for the relative decrease from the control value, in per cent. As usually defined, the IC50 is the concentration at which inhibition is half-maximal. A word on the AUC(0-t): it is the area under the concentration-time curve up to a stated or last time point. High values mean high exposure, low ones low exposure. The term half-life denotes the time needed for the level to fall by half in the phase considered. The low end stands for rapid decline, the high end for slow decline. What is called AUC(0-inf) is the area under the concentration-time curve extrapolated to infinity. Low values mean low exposure, high ones high exposure. In general, Tmax refers to the time from dosing to the highest level. What is called Cmax is the maximum level reached in the sampled fluid or tissue.
